Reference: ChEMBL document CHEMBL1765070, “Structure-based design of potent and selective 3-phosphoinositide-dependent kinase-1 (PDK1) inhibitors” (J Med Chem, 2011)

How the values were obtained:
[1] = biological target: T1, TGF-beta receptor type-1 (Homo sapiens, UniProt P36897); test: Inhibition of ALK5
T1 sequence (P36897 whole entry): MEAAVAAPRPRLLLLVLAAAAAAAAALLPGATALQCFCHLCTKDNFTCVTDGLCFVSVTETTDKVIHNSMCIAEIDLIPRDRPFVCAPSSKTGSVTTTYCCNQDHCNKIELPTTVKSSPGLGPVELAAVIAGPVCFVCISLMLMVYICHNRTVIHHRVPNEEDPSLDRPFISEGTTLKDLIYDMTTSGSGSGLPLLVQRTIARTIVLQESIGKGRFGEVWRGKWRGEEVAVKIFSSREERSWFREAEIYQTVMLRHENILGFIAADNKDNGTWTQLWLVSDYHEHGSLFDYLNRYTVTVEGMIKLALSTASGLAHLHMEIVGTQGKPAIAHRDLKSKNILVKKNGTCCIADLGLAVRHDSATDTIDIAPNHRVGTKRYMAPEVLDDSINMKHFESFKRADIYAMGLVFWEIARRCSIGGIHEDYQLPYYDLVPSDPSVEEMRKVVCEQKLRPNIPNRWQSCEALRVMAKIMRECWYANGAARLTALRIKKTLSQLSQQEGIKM

[2] = system: K562; test: Antiproliferative activity against human K562 cells; type: functional, cell-based
[3] = system: OCI-AML2; test: Antiproliferative activity against human OCI-AML2 cells; type: functional, cell-based
[4] = Antiproliferative activity against human OCI-AML3 cells; type: functional, cell-based; conditions: OCI-AML-3
[5] = system: HEL; test: Antiproliferative activity against human HEL 92.1.7 cells; type: functional, cell-based
[6] = Antiproliferative activity against human F-36P cells; type: functional, cell-based
[7] = biological target: Serine/threonine-protein kinase Sgk2 (Homo sapiens) (UniProt Q9HBY8); test: Inhibition of human SGK2 assessed as residual activity at 10 uM
[8] = biological target: 3-phosphoinositide-dependent protein kinase 1 (Homo sapiens) (UniProt O15530); test: Inhibition of human PDK1 assessed as residual activity at 10 uM
[9] = biological target: cAMP-dependent protein kinase catalytic subunit PRKX (Homo sapiens) (UniProt P51817); test: Inhibition of human PrKX assessed as residual activity at 10 uM
[10] = biological target: Ribosomal protein S6 kinase alpha-6 (Homo sapiens) (UniProt Q9UK32); test: Inhibition of human RSK4 assessed as residual activity at 10 uM
[11] = biological target: Serine/threonine-protein kinase Sgk1 (Homo sapiens) (UniProt O00141); test: Inhibition of human SGK assessed as residual activity at 10 uM
Sequence of Serine/threonine-protein kinase Sgk1 (Homo sapiens) (O00141 whole entry): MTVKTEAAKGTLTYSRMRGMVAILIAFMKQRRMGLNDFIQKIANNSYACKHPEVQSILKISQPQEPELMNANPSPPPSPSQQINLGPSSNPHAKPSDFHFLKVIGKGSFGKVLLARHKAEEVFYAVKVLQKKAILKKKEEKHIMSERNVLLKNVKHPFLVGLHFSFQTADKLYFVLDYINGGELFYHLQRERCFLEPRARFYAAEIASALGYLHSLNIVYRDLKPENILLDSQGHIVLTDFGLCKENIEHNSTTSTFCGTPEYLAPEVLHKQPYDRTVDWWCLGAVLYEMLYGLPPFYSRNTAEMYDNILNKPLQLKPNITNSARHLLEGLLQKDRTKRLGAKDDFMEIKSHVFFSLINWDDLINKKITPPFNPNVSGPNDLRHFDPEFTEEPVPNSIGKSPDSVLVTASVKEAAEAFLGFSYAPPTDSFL

[12] = biological target: NUAK family SNF1-like kinase 1 (Homo sapiens) (UniProt O60285); test: Inhibition of human ARK5 assessed as residual activity at 10 uM
[13] = biological target: Rho-associated protein kinase 2 (Rattus norvegicus) (UniProt Q62868); test: Inhibition of rat ROCK2 assessed as residual activity at 10 uM
[14] = biological target: Death-associated protein kinase 3 (Homo sapiens) (UniProt O43293); test: Inhibition of human ZIPK assessed as residual activity at 10 uM
[15] = biological target: RAC-gamma serine/threonine-protein kinase (Homo sapiens) (UniProt Q9Y243); test: Inhibition of human PKBgamma assessed as residual activity at 10 uM
Sequence of RAC-gamma serine/threonine-protein kinase (Homo sapiens) (Q9Y243 whole entry): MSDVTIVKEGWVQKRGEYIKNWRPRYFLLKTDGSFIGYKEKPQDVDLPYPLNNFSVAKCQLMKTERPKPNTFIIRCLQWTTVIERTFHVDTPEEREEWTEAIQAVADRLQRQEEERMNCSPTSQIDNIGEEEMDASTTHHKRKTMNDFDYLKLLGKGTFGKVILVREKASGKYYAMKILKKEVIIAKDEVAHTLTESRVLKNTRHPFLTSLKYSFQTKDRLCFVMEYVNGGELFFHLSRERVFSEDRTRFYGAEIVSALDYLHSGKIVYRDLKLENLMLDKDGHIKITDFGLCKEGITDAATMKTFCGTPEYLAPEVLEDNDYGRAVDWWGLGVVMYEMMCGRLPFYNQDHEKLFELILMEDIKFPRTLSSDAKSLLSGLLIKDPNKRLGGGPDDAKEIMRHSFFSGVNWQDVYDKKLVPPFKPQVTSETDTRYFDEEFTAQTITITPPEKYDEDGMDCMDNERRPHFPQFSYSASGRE

[16] = biological target: Serine/threonine-protein kinase 17A (Homo sapiens) (UniProt Q9UEE5); test: Inhibition of human DRAK1 assessed as residual activity at 10 uM
[17] = biological target: Rho-associated protein kinase 2 (Homo sapiens) (UniProt O75116); test: Inhibition of human ROCK2 assessed as residual activity at 10 uM
[18] = biological target: Ribosomal protein S6 kinase alpha-3 (Homo sapiens) (UniProt P51812); test: Inhibition of human RSK2 assessed as residual activity at 10 uM
Sequence of Ribosomal protein S6 kinase alpha-3 (Homo sapiens) (P51812 whole entry): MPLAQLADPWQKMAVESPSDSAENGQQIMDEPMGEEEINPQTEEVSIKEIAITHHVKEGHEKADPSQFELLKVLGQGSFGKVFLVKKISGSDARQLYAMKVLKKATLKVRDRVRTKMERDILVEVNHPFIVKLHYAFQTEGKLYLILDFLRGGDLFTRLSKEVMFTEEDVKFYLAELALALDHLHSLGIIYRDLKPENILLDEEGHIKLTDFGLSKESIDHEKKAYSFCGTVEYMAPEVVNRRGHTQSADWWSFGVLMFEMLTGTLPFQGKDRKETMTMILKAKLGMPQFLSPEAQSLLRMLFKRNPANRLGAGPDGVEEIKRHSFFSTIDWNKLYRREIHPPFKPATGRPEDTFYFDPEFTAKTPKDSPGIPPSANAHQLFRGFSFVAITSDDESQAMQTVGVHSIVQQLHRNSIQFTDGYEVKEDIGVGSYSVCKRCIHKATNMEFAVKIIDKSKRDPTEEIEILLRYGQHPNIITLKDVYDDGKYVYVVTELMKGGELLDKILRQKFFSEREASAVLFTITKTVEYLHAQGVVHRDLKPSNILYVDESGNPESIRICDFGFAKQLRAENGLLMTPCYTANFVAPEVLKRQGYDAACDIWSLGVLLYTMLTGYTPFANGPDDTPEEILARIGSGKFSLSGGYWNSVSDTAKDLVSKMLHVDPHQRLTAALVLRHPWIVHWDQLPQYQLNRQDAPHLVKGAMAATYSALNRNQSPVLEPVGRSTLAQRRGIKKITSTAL

[19] = biological target: Serine/threonine-protein kinase Chk2 (Homo sapiens) (UniProt O96017); test: Inhibition of human CHK2 assessed as residual activity at 10 uM
Sequence of Serine/threonine-protein kinase Chk2 (Homo sapiens) (O96017 whole entry): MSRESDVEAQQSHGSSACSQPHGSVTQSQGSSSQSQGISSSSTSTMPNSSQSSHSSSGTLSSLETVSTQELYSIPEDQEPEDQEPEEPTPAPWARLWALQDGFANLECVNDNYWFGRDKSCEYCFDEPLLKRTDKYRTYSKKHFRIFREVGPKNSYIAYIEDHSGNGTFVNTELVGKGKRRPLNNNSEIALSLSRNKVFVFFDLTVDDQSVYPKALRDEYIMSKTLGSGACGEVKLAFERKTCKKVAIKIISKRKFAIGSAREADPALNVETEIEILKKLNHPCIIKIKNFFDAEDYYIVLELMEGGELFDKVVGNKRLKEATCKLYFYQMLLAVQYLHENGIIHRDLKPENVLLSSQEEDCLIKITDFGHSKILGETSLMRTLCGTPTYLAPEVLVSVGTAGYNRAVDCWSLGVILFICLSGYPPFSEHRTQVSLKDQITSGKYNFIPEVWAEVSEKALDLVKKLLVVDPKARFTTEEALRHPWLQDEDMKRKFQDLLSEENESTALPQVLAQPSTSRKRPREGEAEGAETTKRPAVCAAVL

[20] = biological target: Serine/threonine-protein kinase BRSK1 (Homo sapiens) (UniProt Q8TDC3); test: Inhibition of human BRSK1 assessed as residual activity at 10 uM
Sequence of Serine/threonine-protein kinase BRSK1 (Homo sapiens) (Q8TDC3 whole entry): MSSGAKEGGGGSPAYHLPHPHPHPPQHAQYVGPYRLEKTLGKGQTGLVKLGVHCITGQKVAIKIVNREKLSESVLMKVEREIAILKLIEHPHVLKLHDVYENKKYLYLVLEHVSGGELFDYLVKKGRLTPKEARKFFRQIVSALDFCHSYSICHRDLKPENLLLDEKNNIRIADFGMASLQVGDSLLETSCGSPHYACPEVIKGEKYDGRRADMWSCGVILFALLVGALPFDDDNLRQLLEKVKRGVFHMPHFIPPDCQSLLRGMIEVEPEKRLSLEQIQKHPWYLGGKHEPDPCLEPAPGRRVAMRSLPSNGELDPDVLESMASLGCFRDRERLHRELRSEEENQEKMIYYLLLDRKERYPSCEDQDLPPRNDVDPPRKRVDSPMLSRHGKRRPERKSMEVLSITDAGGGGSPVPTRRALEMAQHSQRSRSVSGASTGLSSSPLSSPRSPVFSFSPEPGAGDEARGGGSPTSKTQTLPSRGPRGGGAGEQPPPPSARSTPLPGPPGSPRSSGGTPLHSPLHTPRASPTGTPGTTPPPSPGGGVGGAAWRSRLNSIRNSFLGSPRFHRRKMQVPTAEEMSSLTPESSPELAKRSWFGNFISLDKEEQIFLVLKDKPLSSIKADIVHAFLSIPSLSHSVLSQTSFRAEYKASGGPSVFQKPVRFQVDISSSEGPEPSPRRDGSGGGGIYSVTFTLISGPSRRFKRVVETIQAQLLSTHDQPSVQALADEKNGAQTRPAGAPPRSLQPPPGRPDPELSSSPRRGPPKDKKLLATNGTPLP

[21] = biological target: Ribosomal protein S6 kinase alpha-1 (Rattus norvegicus) (UniProt Q63531); test: Inhibition of rat RSK1 assessed as residual activity at 10 uM
Sequence of Ribosomal protein S6 kinase alpha-1 (Rattus norvegicus) (Q63531 whole entry): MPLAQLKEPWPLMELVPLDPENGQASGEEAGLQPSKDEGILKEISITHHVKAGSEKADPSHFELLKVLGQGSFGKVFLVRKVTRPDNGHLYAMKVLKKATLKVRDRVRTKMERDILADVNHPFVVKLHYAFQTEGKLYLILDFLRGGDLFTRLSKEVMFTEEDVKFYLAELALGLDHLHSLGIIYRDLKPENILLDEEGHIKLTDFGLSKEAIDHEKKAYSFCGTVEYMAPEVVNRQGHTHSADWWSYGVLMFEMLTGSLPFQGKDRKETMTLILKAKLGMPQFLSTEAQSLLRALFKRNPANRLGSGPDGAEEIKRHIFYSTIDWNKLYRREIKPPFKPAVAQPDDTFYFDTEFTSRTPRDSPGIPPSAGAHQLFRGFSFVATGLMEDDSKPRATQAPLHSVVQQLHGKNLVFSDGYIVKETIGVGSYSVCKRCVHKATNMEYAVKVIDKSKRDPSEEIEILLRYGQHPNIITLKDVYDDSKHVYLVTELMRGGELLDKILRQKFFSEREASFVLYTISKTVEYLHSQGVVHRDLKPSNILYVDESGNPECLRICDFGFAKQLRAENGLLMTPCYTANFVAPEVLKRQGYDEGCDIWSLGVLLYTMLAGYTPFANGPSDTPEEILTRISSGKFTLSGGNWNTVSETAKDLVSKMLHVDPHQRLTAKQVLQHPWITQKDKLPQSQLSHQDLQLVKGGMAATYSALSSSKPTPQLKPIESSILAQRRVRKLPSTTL

[22] = biological target: Serine/threonine-protein kinase NLK (Homo sapiens) (UniProt Q9UBE8); test: Inhibition of human NLK assessed as residual activity at 10 uM
Sequence of Serine/threonine-protein kinase NLK (Homo sapiens) (Q9UBE8 whole entry): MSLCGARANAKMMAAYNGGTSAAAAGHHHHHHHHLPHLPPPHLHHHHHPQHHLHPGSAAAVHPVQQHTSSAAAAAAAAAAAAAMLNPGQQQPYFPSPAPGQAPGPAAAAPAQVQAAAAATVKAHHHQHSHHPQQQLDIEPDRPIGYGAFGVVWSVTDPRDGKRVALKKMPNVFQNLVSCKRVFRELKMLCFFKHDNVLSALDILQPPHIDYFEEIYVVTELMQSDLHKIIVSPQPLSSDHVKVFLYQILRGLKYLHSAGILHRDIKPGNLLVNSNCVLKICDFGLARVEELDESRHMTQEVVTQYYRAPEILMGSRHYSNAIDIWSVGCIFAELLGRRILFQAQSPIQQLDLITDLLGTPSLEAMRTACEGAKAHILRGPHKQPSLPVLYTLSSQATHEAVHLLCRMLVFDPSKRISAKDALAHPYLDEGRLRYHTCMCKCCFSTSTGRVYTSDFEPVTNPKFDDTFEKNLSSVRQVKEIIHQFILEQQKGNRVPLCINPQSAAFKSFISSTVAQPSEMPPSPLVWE

[23] = system: Hepatocyte growth factor receptor (Homo sapiens), P08581 [D1246H]; test: Inhibition of human MET D1246H mutant assessed as residual activity at 10 uM
[24] = biological target: Serine/threonine-protein kinase BRSK2 (Homo sapiens) (UniProt Q8IWQ3); test: Inhibition of human BRSK2 assessed as residual activity at 10 uM
[25] = biological target: Proto-oncogene tyrosine-protein kinase receptor Ret (Homo sapiens) (UniProt P07949); test: Inhibition of human RET assessed as residual activity at 10 uM
[26] = biological target: Ribosomal protein S6 kinase alpha-1 (Homo sapiens) (UniProt Q15418); test: Inhibition of human RSK1 assessed as residual activity at 10 uM
[27] = system: Hepatocyte growth factor receptor (Homo sapiens), P08581 [Y1248H]; test: Inhibition of human MET Y1248H assessed as residual activity at 10 uM
[28] = biological target: RAC-alpha serine/threonine-protein kinase (Homo sapiens, UniProt P31749); test: Inhibition of AKT1
[29] = biological target: Mitogen-activated protein kinase kinase kinase 5 (Homo sapiens, UniProt Q99683); test: Inhibition of ASK1
[30] = biological target: Glycogen synthase kinase-3 beta (Homo sapiens, UniProt P49841); test: Inhibition of GSK3B
[31] = biological target: Inhibitor of nuclear factor kappa-B kinase subunit alpha (Homo sapiens, UniProt O15111); test: Inhibition of IKK1
[32] = biological target: Phosphatidylinositol 4,5-bisphosphate 3-kinase catalytic subunit gamma isoform (Homo sapiens, UniProt P48736); test: Inhibition of PI3Kgamma
[33] = biological target: Tyrosine-protein kinase SYK (Homo sapiens, UniProt P43405); test: Inhibition of SYK
[34] = biological target: Vascular endothelial growth factor receptor 2 (Homo sapiens, UniProt P35968); test: Inhibition of VEGFR2
[35] = AUC in SCID mouse xenografted with human OCI-AML-2 cells at 100 mg/kg, ip administered as a single dose by LC/MS/MS analysis; type: ADME, organism-based; set-up: dose 100 mg/kg, route intraperitoneal; conditions: in vivo
Procedure, shortened: (§1)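 SCID mice with subcutaneous OCI-AML2 xenografts (~500-600 mm3) received a single 100 mg/kg ip dose in 1% DMSO, 20% PEG400, pH 4.2. hIGF-I was injected iv at 3 or 6 h, with blood and tumor taken 10 min after. Compound levels were measured by LC/MS/MS.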

[36] = Cmax in SCID mouse xenografted with human OCI-AML-2 cells at 100 mg/kg, ip administered as a single dose by LC/MS/MS analysis; type: ADME, organism-based; set-up: dose 100 mg/kg, route intraperitoneal; conditions: in vivo; procedure, shortened: as §1
[37] = system: Mus musculus; test: Inhibition of PDK1-mediated AKT phosphorylation at Thr308 residue in human OCI-AML-2 cells xenografted in SCID mouse at 100 mg/kg, ip after 6 hrs by LC/MS/MS analysis; conditions: OCI-AML2, ip, read-out: INH
[38] = system: Mus musculus; test: Inhibition of PDK1-mediated AKT phosphorylation at Thr308 residue in human OCI-AML-2 cells xenografted in SCID mouse at 100 mg/kg, ip after 3 hrs by LC/MS/MS analysis; conditions: OCI-AML2, ip, read-out: INH
[39] = system: Mus musculus; test: Inhibition of PDK1-mediated RSK phosphorylation at Ser221 residue in human OCI-AML-2 cells xenografted in SCID mouse at 100 mg/kg, ip after 3 hrs by LC/MS/MS analysis; conditions: OCI-AML2, ip, read-out: INH
[40] = system: Mus musculus; test: Inhibition of PDK1-mediated RSK phosphorylation at Ser221 residue in human OCI-AML-2 cells xenografted in SCID mouse at 100 mg/kg, ip after 6 hrs by LC/MS/MS analysis; conditions: OCI-AML2, ip, read-out: INH
[41] = biological target: Ribosomal protein S6 kinase alpha-2 (Homo sapiens) (UniProt Q15349); test: Inhibition of human RSK3 assessed as residual activity at 10 uM
[42] = biological target: Protein kinase C zeta type (Homo sapiens) (UniProt Q05513); test: Inhibition of human PKCzeta assessed as residual activity at 10 uM
Sequence of Protein kinase C zeta type (Homo sapiens) (Q05513 whole entry, looked up): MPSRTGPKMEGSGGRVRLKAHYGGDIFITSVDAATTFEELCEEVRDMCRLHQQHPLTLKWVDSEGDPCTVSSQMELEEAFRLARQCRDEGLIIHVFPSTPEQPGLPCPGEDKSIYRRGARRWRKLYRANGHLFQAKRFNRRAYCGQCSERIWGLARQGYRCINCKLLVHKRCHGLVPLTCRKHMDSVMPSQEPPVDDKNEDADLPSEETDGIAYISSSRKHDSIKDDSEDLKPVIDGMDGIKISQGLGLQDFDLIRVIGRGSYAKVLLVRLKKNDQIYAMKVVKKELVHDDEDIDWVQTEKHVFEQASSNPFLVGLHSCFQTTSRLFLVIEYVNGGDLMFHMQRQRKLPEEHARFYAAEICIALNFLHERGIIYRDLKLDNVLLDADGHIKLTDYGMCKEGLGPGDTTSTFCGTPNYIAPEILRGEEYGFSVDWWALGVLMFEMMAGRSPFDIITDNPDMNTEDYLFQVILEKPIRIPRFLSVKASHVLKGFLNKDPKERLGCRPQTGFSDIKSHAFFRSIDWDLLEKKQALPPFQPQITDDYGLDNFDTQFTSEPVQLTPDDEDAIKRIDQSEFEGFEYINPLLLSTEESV

## CNc1nc(-c2ccc3c(N)n[nH]c3c2)cc(N2C[C@@H](C(=O)NC3CCCCC3)CC[C@H]2C)n1
[1]; read-out: IC50
  IC50: > 10 µM
[1]; read-out: pIC50 (converted)
  IC50: > 10 µM
[2]
  IC50: 18 µM
[3]
  IC50: 350 nM
[4]
  IC50: 520 nM
[5]
  IC50: > 30 µM
[6]
  IC50: 280 nM
[7]
  Activity: -2%
[8]
  Activity: 0%
[9]
  Activity: 4%
[10]
  Activity: 12%
[11]
  Activity: 13%
[12]
  Activity: 16%
[13]
  Activity: 17%
[14]
  Activity: 21%
[15]
  Activity: 22%
[16]
  Activity: 23%
[17]
  Activity: 26%
[18]
  Activity: 28%
[19]
  Activity: 29%
[20]
  Activity: 33%
[21]
  Activity: 34%
[22]
  Activity: 38%
[23]
  Activity: 43%
[24]
  Activity: 44%
[25]
  Activity: 46%
[26]
  Activity: 46%
[27]
  Activity: 49%
[28]
  IC50: > 10 µM
[29]
  IC50: > 27.5 µM
[30]
  IC50: > 25.1 µM
[31]
  IC50: > 25.1 µM
[32]
  IC50: 25.1 µM
[33]
  IC50: > 25.1 µM
[34]
  IC50: > 10 µM
[35]
  AUC: 31400 ng·h/mL
[36]
  Cmax: 4510 ng/mL
[37]
  inhibition in vivo at 100 mg/kg: 29%
[38]
  inhibition in vivo at 100 mg/kg: 58%
[39]
  inhibition in vivo at 100 mg/kg: 57%
[40]
  inhibition in vivo at 100 mg/kg: 71%
[41]
  Activity: 14%
[42]
  Activity: 29%
